Assay [1] deals with C8166. The assay is described as follows: Concentration of compound that inhibits incorporation of radiolabeled amino acids by 50 %. Type of assay: functional. As to conditions: Homo sapiens, read-out: CD50 (the source's name). The essentials:
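C8166 cells (2 × 10⁵) exposed to compound at various concentrations for 3 days, washed, then given ¹⁴C protein hydrolysate for a further 24 h. Cells harvested and washed, ¹⁴C incorporation counted by scintillation, radioactivity plotted against concentration; CD50 = concentration inhibiting label incorporation by 50%.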

For assay [2], the system named is C8166. The assay can be described thus: Antiviral activity against HIV-1 (RF strain) in C8166 cells. Type of assay: functional, cell-based. As to conditions: Homo sapiens. The essentials:
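HIV-1 RF strain in C8166 cells, 3-day incubation with compound at various concentrations (highest tested 100 μM). Virus in culture medium quantified by p24 antigen-capture ELISA (primary antiserum against p24, horseradish peroxidase detection), colour read spectrophotometrically and plotted against concentration; IC50 = concentration reducing virus levels by 50%.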

Molecules are shown by their SMILES. Bounds are passed on as bounds.

What is called IC50 is the concentration that inhibits the measured activity by half. High values mean weaker potency in that assay, low ones greater potency in that assay. As to `Cc1cn([C@@H]2O[C@H](CO)C=C2F)c(=O)[nH]c1=O`, in the assay with C8166 [1], the CC50 is above 1000 µM. For the same compound, 100 µM corresponded to half-maximal inhibition in the assay with C8166 [2] (IC50).

As to `O=c1ccn(C2OC(CO)C=C2F)c(=O)[nH]1` (configuration not stated), the IC50 in the assay with C8166 [2] was above 100 µM. The same measure, in the same setting: then `O=c1ccn(C2OC(CO)CC2F)c(=O)[nH]1` (configuration not stated), with above 100 µM. `Cc1cn([C@H]2C[C@H](N=[N+]=[N-])[C@@H](CO)O2)c(=O)[nH]c1=O` [ZIDOVUDINE]: in the assay on C8166 [1], the CC50 is above 1000 µM. The IC50 with C8166 [2] turned out to be 0.0085 µM.

`O=c1ccn(C2OC(CO)C(F)C2F)c(=O)[nH]1` (configuration not stated) registered an IC50 with C8166 [2] above 100 µM.

For `Nc1ccn([C@@H]2O[C@H](CO)C=C2F)c(=O)n1`, in the assay with C8166 [1], the CC50 came out at 30 µM. The half-maximal inhibitory concentration (IC50) in the assay on C8166 [2] was determined as 10 µM. As for `Nc1ccn(C2OC(CO)CC2F)c(=O)n1` (configuration not stated), the IC50 with C8166 [2] was above 100 µM. Take `Nc1ccn([C@@H]2O[C@H](CO)C[C@@H]2F)c(=O)n1`: in the assay with C8166 [1], the CC50 was determined as 500 µM. The IC50 in the assay with C8166 [2] stood at 0.7 µM.

As for `Nc1ccn(C2OC(CO)C(F)C2F)c(=O)n1` (configuration not stated), the CC50 in the assay with C8166 [1] was above 100 µM. In addition, half-maximal inhibition in the assay on C8166 [2] (IC50) was put at 10 µM. In the case of `Nc1nc(=O)n(C2OC(CO)CC2F)cc1F` (configuration not stated), the IC50 with C8166 [2] was above 100 µM. Consider `Nc1ccn([C@H]2CC[C@@H](CO)O2)c(=O)n1` [ZALCITABINE], for which the CC50 with C8166 [1] was determined as 1000 µM. For the same compound, the IC50 in the assay on C8166 [2] worked out at 0.125 µM.

Values taken from ChEMBL document CHEMBL1124867, “Synthesis and antiviral activity of monofluoro and difluoro analogues of pyrimidine deoxyribonucleosides against human immunodeficiency virus (HIV-1)” (J Med Chem, 1990).
